Laboratory results reported in ChEMBL document CHEMBL2321659, “Design, synthesis, and biological evaluation of indenoisoquinoline rexinoids with chemopreventive potential” (J Med Chem, 2013).
Calls of active or inactive are those of the source. The calls are words filed in the database; no cut-off is given here.

How the values were obtained:
[1] = target: T1, Retinoic acid receptor RXR-alpha (Homo sapiens) (UniProt P19793); experiment: Binding affinity to RXRalpha (unknown origin) at 10 uM after 2 hrs by ultrafiltration LC-MS/MS analysis relative to control
T1 sequence (whole entry): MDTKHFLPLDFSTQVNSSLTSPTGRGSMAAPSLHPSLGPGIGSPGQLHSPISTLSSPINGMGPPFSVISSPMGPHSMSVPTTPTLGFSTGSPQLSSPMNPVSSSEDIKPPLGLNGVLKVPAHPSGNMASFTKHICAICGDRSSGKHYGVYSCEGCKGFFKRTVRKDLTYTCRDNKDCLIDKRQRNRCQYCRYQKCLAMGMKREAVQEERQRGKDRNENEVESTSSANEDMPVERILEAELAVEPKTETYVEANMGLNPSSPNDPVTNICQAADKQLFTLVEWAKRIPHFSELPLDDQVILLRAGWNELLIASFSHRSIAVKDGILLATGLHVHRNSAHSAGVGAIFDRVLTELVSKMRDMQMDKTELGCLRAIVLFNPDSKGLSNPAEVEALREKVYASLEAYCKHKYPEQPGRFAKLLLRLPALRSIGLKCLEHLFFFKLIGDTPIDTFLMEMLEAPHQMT
Method in brief: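 Purified RXRα (10 µM stock in 50 mM Tris-HCl pH 7.5, 50 mM KCl, 1 mM EDTA) incubated with ligand (final 10 µM, DMSO) for 2 h at room temperature. Then 10 kDa ultrafiltration at 4 °C, three ammonium acetate pH 7.5 washes, release with 90% methanol, UHPLC-MS/MS (SRM). Binding ratio is peak area versus denatured-RXRα (60–70 °C, 15 min) control.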

[2] = Cytotoxicity against African green monkey COS1 cells assessed as cell survival; assay type: cell-based; set-up: concentration or dose not given beside the values; settings: chlorocebus aethiops, COS-1 cells; read-out: Activity
[3] = target: T2, Retinoic acid receptor RXR-alpha (Homo sapiens, UniProt P19793); experiment: Activation of human RXRalpha activity expressed in COS1 cells after 12 hrs by RXRE-luciferase reporter gene assay; assay type: cell-based, COS-1
T2 sequence (P19793 whole entry): T1 sequence (whole entry)

[4] = target: T1, Retinoic acid receptor RXR-alpha (Homo sapiens); experiment: Activation of human RXRalpha activity expressed in COS1 cells assessed as induction ratio at 50 uM after 12 hrs by RXRE-luciferase reporter gene assay relative to untreated control; assay type: cell-based; settings: COS-1
Method in brief: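 COS-1 cells transiently co-transfected per well with 100 ng RXRE-firefly luciferase reporter, 50 ng human RXRα expression vector and 3 ng Renilla luciferase vector using Lipofectamine 2000 for 24 h, then exposed to compound for a further 12 h. Dual-luciferase read-out. Induction ratio taken at 50 µM test concentration.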

[5] = target: T3, Vitamin D3 receptor (Homo sapiens) (UniProt P11473); experiment: Binding affinity to VDR (unknown origin) after 30 mins by ultrafiltration LC-MS/MS analysis relative to 6-(6-aminohexyl)-5H-indeno[1,2-c]isoquinoline-5,11(6H)-dione; set-up: Activity: concentration or dose not given beside the values
T3 sequence (whole entry): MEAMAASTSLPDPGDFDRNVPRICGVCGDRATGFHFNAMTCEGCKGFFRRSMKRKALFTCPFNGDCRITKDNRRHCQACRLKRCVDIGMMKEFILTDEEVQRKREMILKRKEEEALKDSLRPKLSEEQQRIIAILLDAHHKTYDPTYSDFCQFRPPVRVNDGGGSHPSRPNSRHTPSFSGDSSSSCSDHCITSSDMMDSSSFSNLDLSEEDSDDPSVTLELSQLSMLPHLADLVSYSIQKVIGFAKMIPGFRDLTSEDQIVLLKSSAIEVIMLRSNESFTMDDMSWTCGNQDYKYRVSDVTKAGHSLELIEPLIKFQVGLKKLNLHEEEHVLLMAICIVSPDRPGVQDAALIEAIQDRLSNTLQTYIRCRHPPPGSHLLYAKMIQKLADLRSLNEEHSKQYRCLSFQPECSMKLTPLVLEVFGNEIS
Method in brief: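 Recombinant VDR incubated with ligand in 20 µL for 30 min at 37 °C in the dark with shaking. Then ultrafiltration at 4 °C and rinses with cold 50 mM ammonium acetate/0.1 mM NaCl pH 8.0. Bound ligand released with methanol containing genistein, dried under N2 and quantified by LC-MS. Controls were boiled hVDR or no protein.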

[6] = target: T3, Vitamin D3 receptor (Homo sapiens); experiment: Binding affinity to VDR (unknown origin) assessed as inhibition of curcumin binding after 30 mins by ultrafiltration LC-MS/MS analysis
HL-60 [7] = experiment: Cytotoxicity against human HL60 cells assessed as inhibition of cell proliferation after 96 hrs; assay type: functional, cell-based; settings: HL-60, 96 h
HL-60 [8] = experiment: Cell cycle arrest in human HL60 cells assessed as accumulation at subG1 phase at 13 nM relative to control; assay type: functional
HL-60 [9] = experiment: Cell cycle arrest in human HL60 cells assessed as accumulation at subG1 phase at 250 nM relative to control; assay type: functional

| EC50 [3] | Ratio [4] | Activity [5] | fold change (FC) [5] | SMILES | viability [2] | further results |
| --- | --- | --- | --- | --- | --- | --- |
| 9.6 µM | > 1 | – | – | CN(C)CCCn1c2c(c3ccccc3c1=O)C(=O)c1ccccc1-2 | 52.5% | fold change (FC) [1]: 2.6 |
| 18.4 µM | > 1 | – | – | CN(C)CCCn1c2c(c3ccc(Br)cc3c1=O)C(=O)c1ccccc1-2 | 48.5% | – |
| 16.4 µM | 6.7 | 100% | 1 | NCCCCCCn1c2c(c3ccccc3c1=O)C(=O)c1ccccc1-2 | 24.9% | – |
| 10.7 µM | > 1 | – | – | CNCCCn1c2c(c3ccc(Br)cc3c1=O)C(=O)c1ccccc1-2 | 31.3% | – |
| > 34.7 µM | – | – | – | CC(=O)Nc1ccc2c3c(n(CCCN)c(=O)c2c1)-c1ccccc1C3=O | 69.2% | – |
| 12.2 µM | 4.9 | 83.8% | 0.838 | NCCCCCn1c2c(c3ccccc3c1=O)C(=O)c1ccccc1-2 | 40.7% | – |
| > 44.5 µM | > 1 | – | – | COC(=O)CC(=O)Nc1ccc2c3c(n(CCCN)c(=O)c2c1)-c1ccccc1C3=O | 85% | fold change (FC) [1]: 1.7 |
| > 20.7 µM | > 1 | – | – | CN(C)CCCn1c2c(c3ccc(C#N)cc3c1=O)C(=O)c1ccccc1-2 | 54.8% | – |
| 8.4 µM | > 1 | – | – | NCCCn1c2c(c3ccc(NCC(=O)O)cc3c1=O)C(=O)c1ccccc1-2 | 61.2% | – |
| 4.84 µM | > 1 | – | – | COc1ccc2c(c1)C(=O)c1c-2n(CCCN)c(=O)c2ccccc12 | 46.8% | – |
| 11.3 µM | 9.9 | 35.3% | 0.353 | NCCCCn1c2c(c3ccccc3c1=O)C(=O)c1ccccc1-2 | 53.8% | – |
| 15.9 µM | 8.2 | – | – | NCCn1c2c(c3ccccc3c1=O)C(=O)c1ccccc1-2 | 30.7% | – |
| 10 µM | > 1 | 15.1% | 0.151 | NCCCn1c2c(c3ccc(N)cc3c1=O)Cc1ccccc1-2 | 49.3% | – |
| 8.66 µM | 11.4 | 42.7% | 0.427 | NCCCn1c2c(c3ccccc3c1=O)C(=O)c1ccccc1-2 | 50.8% | – |
| 9.22 µM | > 1 | – | – | CNCCCn1c2c(c3ccccc3c1=O)C(=O)c1ccccc1-2 | 51.2% | fold change (FC) [1]: 7.6 |
| 7 µM | > 1 | 21.4% | 0.214 | CN(C)CCCn1c2c(c3ccc(N)cc3c1=O)C(=O)c1ccccc1-2 | 53.7% | fold change (FC) [1]: 2.5 |
| 19.5 µM | > 1 | – | – | COC(=O)c1ccc2c3c(n(CCCN(C)C)c(=O)c2c1)-c1ccccc1C3=O | 21.7% | – |
| – | < 1 | – | – | O=C(O)CCn1c2c(c3ccc(Br)cc3c1=O)C(=O)c1ccccc1-2 | 98% | – |
| – | < 1 | – | – | COc1cc2c3c(n(CCCN)c(=O)c2cc1OC)-c1ccc(F)cc1C3=O | 23.8% | – |
| – | < 1 | – | – | C[N+](C)(C)CCCn1c2c(c3ccccc3c1=O)C(=O)c1ccccc1-2 | 99.4% | – |
| – | < 1 | 1.62% | 0.0162 | CCOC(=O)CNc1ccc2c3c(n(CCCN)c(=O)c2c1)-c1ccccc1C3=O | 22.2% | Activity [1]: inactive |

| SMILES | EC50 [3] | Ratio [4] | Activity [5] | fold change (FC) [5] | viability [2] | further results |
| --- | --- | --- | --- | --- | --- | --- |
| NCCCn1c2c(c3ccc(N)cc3c1=O)C(=O)c1ccccc1-2 | 4.4 µM | – | – | – | 52.1% | inhibition [6]: inactive; IC50 (HL-60 [7]): 0.092 µM; Activity (HL-60 [8]): 4.5%; Activity (HL-60 [9]): 28.7% |
